Measured values reported in ChEMBL document CHEMBL4130604, “Germacrane-Type Sesquiterpenoids with Antiproliferative Activities from Eupatorium chinense” (J Nat Prod, 2018).
pIC50: −log10 of the molar value.

Assays:
Assay type in all cases: functional, cell-based
[1] = system: Ca-Ski; assay: Antiproliferative activity against human CaSki cells after 48 hrs by MTT assay
How it was run: (§1)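 Cytotoxicity was read by MTT method on human Caski cervical, MDA-MB-231 breast, CNE2 nasopharyngeal and HepG2 hepatocellular carcinoma lines. Mitomycin C served as positive control, and medium containing 0.1% DMSO was the negative control. IC50 values are reported in μM. Other details follow an earlier protocol.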

[2] = system: HepG2; assay: Antiproliferative activity against human HepG2 cells after 48 hrs by MTT assay; conditions: HepG2, 48 h; how it was run: as §1
[3] = system: MDA-MB-231; assay: Antiproliferative activity against human MDA-MB-231 cells after 48 hrs by MTT assay; conditions: MDA-MB-231, 48 h; how it was run: as §1
[4] = system: CNE-2; assay: Antiproliferative activity against human CNE2 cells after 48 hrs by MTT assay; conditions: CNE-2, 48 h; how it was run: as §1

Row | Compound | pIC50 [2] | pIC50 [3] | pIC50 [1] | pIC50 [4]
1 | CO[C@@]12[C@H](COC(N)=O)C3=C(C(=O)C(C)=C(N)C3=O)N1C[C@@H]1N[C@@H]12 [MITOMYCIN] | < 5.00 | 5.36 | < 5.00 | < 5.00
2 | C=C1C(=O)O[C@@H]2/C=C(/COC(C)=O)[C@@H](OC(C)=O)C/C=C(\C)C[C@@H](OC(=O)/C(C)=C/CO)[C@@H]12 | < 5.00 | < 5.00 | < 5.00 | < 5.00
3 | C=C1C(=O)O[C@@H]2/C=C(/CO)[C@@H](OC(C)=O)C/C=C(\C)C[C@@H](OC(=O)/C(C)=C/C)[C@@H]12 | < 5.00 | < 5.00 | < 5.00 | < 5.00
4 | C=C1C(=O)O[C@@H]2/C=C(/C)[C@@H](OC(C)=O)[C@H](O)/C=C(\C)C[C@@H](OC(=O)/C(=C\C)CO)[C@@H]12 | < 5.00 | < 5.00 | < 5.00 | < 5.00
5 | C=C1C(=O)O[C@@H]2/C=C(/CO)[C@@H](OC(C)=O)C[C@@H](O)C(=C)C[C@@H](OC(=O)/C(=C\C)CO)[C@@H]12 | < 5.00 | < 5.00 | < 5.00 | < 5.00
6 | C=C1C(=O)O[C@@H]2/C=C(/C)[C@@H](OC(C)=O)C[C@@H](O)C(=C)C[C@@H](OC(=O)/C(=C\C)CO)[C@@H]12 | < 5.00 | < 5.00 | < 5.00 | < 5.00

The next lines start with results.

Row | pIC50 [2] | pIC50 [3] | Compound | pIC50 [1] | pIC50 [4]
7 | < 5.00 | < 5.00 | C=C1C(=O)O[C@@H]2/C=C(/C)[C@@H](OC(C)=O)[C@H](OC(C)=O)/C=C(\C)C[C@@H](OC(=O)/C(=C\C)CO)[C@@H]12 | < 5.00 | < 5.00
8 | 5.44 | 6.10 | C=C1C(=O)O[C@@H]2/C=C(/C)[C@@H](OC(C)=O)C/C=C(\C)C[C@@H](OC(=O)/C(=C\C)CO)[C@@H]12 | < 5.00 | < 5.00
9 | 5.12 | < 5.00 | C=C1C(=O)O[C@@H]2/C=C(/CO)[C@@H](OC(C)=O)C/C=C(\C)C[C@@H](OC(=O)/C(=C\C)CO)[C@@H]12 | < 5.00 | < 5.00
10 | 5.20 | 5.48 | C=C1C(=O)O[C@@H]2/C=C(/C)[C@H](OC(C)=O)C/C=C(\C)C[C@@H](OC(=O)/C(=C\C)CO)[C@@H]12 | < 5.00 | < 5.00
